Many of the other results were omitted from the sample, so hits are more common in it than they were.
IDH1 mut inh: inhibitors of IDH1 R132H reductase, primary screen, biochemical, plate reader, single point; Isocitrate dehydrogenase [NADP] cytoplasmic (Homo sapiens), O75874; diaphorase/resazurin fluorescence, 60 min; inhibition, % at 10 µM; hit rate 0.18% among 70,000; AID 624101, 2012; in the data active = inhibition above about 34%; inconclusive = no clear call, values can overlap the other calls; inactive = below about 11%
T cruzi growth-1: T. cruzi intracellular proliferation inhibitors, primary screen, cell-based, beta-gal Tulahuen parasites, NIH3T3 host, luminescence; T. cruzi beta-gal in NIH3T3, GalScreen luminescence, 90 h; inhibition, % at 8.34 µM; hit rate 5.9% among 77,000;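 active = mean inhibition above about 93%, with at least 55% of replicates each passing it, limit read from the data, passing the limit was not always enough; inconclusive = only one of those two conditions holds; inactive = neither condition holds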
GASC1 inh: inhibitors of GASC-1 (KDM4C) histone demethylase, primary screen, biochemical, single concentration HTS; hit rate 0.15% among 96,000; inhibition, % at 12.5 µM; AID 720574, 2013; GST-KDM4C 2-372, H3K9me3 peptide, LANCE TR-FRET;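 active = mean replicate inhibition above about 25%, with at least 55% of replicates also reaching it, limit read from the data, passing the limit was not always enough; inconclusive = only one of those two conditions met; inactive = neither condition met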
Target sequence (Q9H3R0 2-372 limits assumed): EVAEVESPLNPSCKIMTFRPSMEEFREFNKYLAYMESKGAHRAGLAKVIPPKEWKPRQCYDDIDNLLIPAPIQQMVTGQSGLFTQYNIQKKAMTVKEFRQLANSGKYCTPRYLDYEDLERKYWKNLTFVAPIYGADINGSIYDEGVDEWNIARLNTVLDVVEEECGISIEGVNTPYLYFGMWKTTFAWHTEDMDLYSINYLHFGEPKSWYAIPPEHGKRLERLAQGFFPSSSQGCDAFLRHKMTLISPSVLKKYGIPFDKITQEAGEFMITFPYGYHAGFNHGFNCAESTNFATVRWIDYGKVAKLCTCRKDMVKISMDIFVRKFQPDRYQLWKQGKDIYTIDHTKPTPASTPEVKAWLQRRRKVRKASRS
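Material: GST-tagged GASC-1 (JMJD2C) catalytic fragment, aa 2-372 / Quantity: enzyme final amount 10 nM / Medium: HEPES buffer, pH 7.5, plus ascorbate / Doses: one test concentration per compound / Incubation: 30 min reaction, 60 min detection, RT / Measured by: LANCE TR-FRET / Read-out: inhibition from TR-FRET ratio decrease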
T cruzi growth-2: T. cruzi intracellular proliferation inhibitors, confirmation, cell-based, NIH3T3 host, beta-gal parasite, luminescence, cherry-pick; shares compounds with T cruzi growth-1; T. cruzi beta-gal in NIH3T3, GalScreen luminescence, 90 h; inhibition, % at 8.35 µM; hit rate 72% among 5,600; AID 651739, 2012;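 active = mean replicate inhibition above about 95% and at least 55% of replicates individually reaching it, limit read from the data; inconclusive = only one of the two criteria is met; inactive = neither criterion is met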
T cruzi growth-3: inhibitors of intracellular T. cruzi replication, confirmation, NIH3T3 host cells, beta-gal parasites, cherry-pick, set 2. T. cruzi beta-gal in NIH3T3, GalScreen luminescence, 90 h. inhibition, % at 2.09 µM. hit rate 21% among 5,600. shares compounds with T cruzi growth-1;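 active = mean inhibition above about 95%, with at least 55% of replicates also reaching it, limit read from the data; inconclusive = meets just one of the two conditions; inactive = meets neither condition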
3T3 cytotox: cytotoxicity in mouse NIH/3T3 fibroblasts, confirmation, cytotoxicity control for T. cruzi proliferation inhibitor project, cell-based, cherry-pick, single point | shares compounds with T cruzi growth-1 | NIH/3T3 viability, CellTiter-Glo ATP luminescence, 90 h | hit rate 14% among 5,600 | cytotoxicity (signal decrease), % at 8.35 µM;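 active = mean signal decrease across replicates above about 35% based on untreated-well scatter, with enough replicates individually passing, limit read from the data; inconclusive = no rule stated though some were filed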
3T3 cytotox 2: NIH/3T3 fibroblast cytotoxicity, confirmation, cytotoxicity control, cell-based, cherry-pick, single point, set 2; shares compounds with T cruzi growth-1; NIH/3T3 viability, CellTiter-Glo ATP luminescence, 90 h; inhibition, % at 24.9 µM; hit rate 56% among 5,600;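 active = mean loss of cell viability signal at or above a set limit, and enough replicates individually reaching it; inconclusive = meets only the mean limit or only the replicate share; inactive = meets neither condition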
A number is an active result; n = inactive; u = inconclusive; x = not tested or not shown.

SMILES	IDH1 mut inh	T cruzi growth-1	GASC1 inh	T cruzi growth-2	T cruzi growth-3	3T3 cytotox	3T3 cytotox 2
CN(C)C(=O)c1cccc(-c2ccc3c(c2)[C@@H]2[C@@H](CCN2C(=O)c2ccc4c(c2)OCO4)[C@@H](CO)N3)c1	x	n	n	x	x	x	x
Cc1noc(C)c1NC(=O)N(C)C[C@@H]1OCc2ccccc2-c2ccccc2C(=O)N([C@@H](C)CO)C[C@@H]1C	x	n	n	x	x	x	x
C[C@@H]1CCCCO[C@@H](CN(C)CC2CCCCC2)[C@@H](C)CN([C@H](C)CO)C(=O)c2cc(NC(=O)Nc3ccc(F)cc3)ccc2O1	x	117	n	100	109	n	103
Cc1cc(C)n2nc(SCC(=O)c3ccc4c5c(cccc35)CC4)nc2n1	n	x	x	x	x	x	x
O=C(c1ccc(F)cc1)N1CCCCN2[C@H](CO)[C@@H](c3ccc(C#CC4(O)CCCC4)cc3)[C@@H]2C1	x	n	n	x	x	x	x
C[C@H]1CCCCO[C@H](CN(C)S(=O)(=O)c2ccc(Cl)cc2)[C@@H](C)CN([C@@H](C)CO)C(=O)c2cc(NC(=O)C3CCCCC3)ccc2O1	x	110	n	110	101	n	n
CCn1c(SCC(N)=O)nnc1-c1ccncc1	n	x	x	x	x	x	x
C[C@H]1CN([C@@H](C)CO)C(=O)c2cc(Br)cnc2O[C@@H]1CN(C)C(=O)NC1CCCCC1	x	n	n	x	x	x	x
C[C@H]1CN([C@@H](C)CO)S(=O)(=O)c2ccc(/C=C/c3ccccc3)cc2O[C@@H]1CN(C)Cc1cccnc1	n	n	x	x	x	x	x
O=C(C[C@@H]1C[C@H]2c3cc(NC(=O)NC4CCCC4)ccc3O[C@H]2[C@@H](CO)O1)NCc1ccc(-c2ccccc2)cc1	n	n	n	x	x	x	x
O=S(=O)(c1ccc(F)cc1)N1CC[C@H]2[C@H](CO)Nc3ccc(-c4ccccc4F)cc3[C@H]21	x	n	n	x	x	x	x
O=C(c1cccc(F)c1)N1CCCCN2[C@H](CO)[C@H](c3ccc(C#CC4(O)CCCC4)cc3)[C@@H]2C1	x	u	n	109	n	n	n
O=C(Cc1ccncc1)N1CC[C@H]2[C@H](CO)Nc3ccc(-c4ccccc4)cc3[C@H]21	x	x	n	x	x	x	x
COc1ccc(CN(C)C[C@@H]2OCCCC[C@H](C)Oc3ccc(NC(=O)Nc4ccc(OC)cc4)cc3C(=O)N([C@H](C)CO)C[C@H]2C)cc1	x	n	x	x	x	x	x
C[C@@H]1CCCCO[C@@H](CN(C)Cc2ccccc2)[C@H](C)CN([C@@H](C)CO)C(=O)c2cc(NC(=O)Nc3ccc(F)cc3)ccc2O1	n	u	n	103.4	n	n	104.5
N#C[C@H]1[C@H](c2ccc(C#Cc3ccccc3F)cc2)[C@@H](CO)N1C(=O)c1cccnc1	x	u	n	105.2	n	n	n
O=S(=O)(Cc1ccccc1)N1CCCCN2[C@H](CO)[C@@H](c3ccc(-c4ccccc4)cc3)[C@H]2C1	x	112.3	n	100.9	n	n	105.7
COc1ccc(CN(C)C[C@@H]2Oc3c(NC(=O)c4ccncc4)cccc3C(=O)N([C@H](C)CO)C[C@H]2C)cc1	n	x	x	x	x	x	x
Cc1cccc(C)c1OCC(=O)Nc1ccccc1C(=O)Nc1ccc(C(=O)O)cc1	n	x	x	x	x	x	x
Cc1cc(Cl)ccc1NC(=O)CSc1nc(C(F)(F)F)cc(=O)[nH]1	n	x	x	x	x	x	x
O=C(CSC1CC(=O)N(c2ccccc2)C1=O)Nc1ccc(Cl)c(Cl)c1 (stereo unspecified)	n	x	x	x	x	x	x
CC(=O)N(C)C[C@H]1Oc2cc(C#CC3CCCCC3)ccc2S(=O)(=O)N([C@H](C)CO)C[C@@H]1C	n	u	n	103	n	42	u
COc1ccccc1C#Cc1ccc([C@H]2[C@@H](CO)N3CCCCN(C(=O)C4CCCC4)C[C@@H]23)cc1	x	118	x	101	105	u	71
O=C(C[C@H]1CC[C@@H]2[C@H](COC[C@@H](O)CN2C(=O)Nc2ccc(F)cc2)O1)NCCc1ccncc1	x	n	n	x	x	x	x

Screens (PubChem)
